Values after ≈ are worked out from the molar mass of the structure shown. Active and inactive are the calls of the source. The rule behind the calls is not given here.
Key:
Plasmodium falciparum [1] = assay: Antimalarial activity against Plasmodium falciparum NF54 infected assessed as inhibition of female gamete formation incubated for 48 hrs by automated bright field microscopic analysis; type: functional, organism-based; settings: NF54, 48 h
[2] = Metabolic stability in human liver microsome assessed as intrinsic clearance; type: ADME; settings: microsomes
Plasmodium falciparum [3] = assay: Antiplasmodial activity against W454-resistant population 2 Plasmodium falciparum 3D7 harboring Plasmodium falciparum ATP4 L928F mutant by LDH assay; type: functional, organism-based
Plasmodium falciparum [4] = assay: Antiplasmodial activity against N-(2,6-difluorophenyl)-2-(6-(5-methyl-1,3,4-oxadiazol-2-yl)-1H-indol-1-yl)acetamide-resistant Plasmodium falciparum Dd2 harboring plasmodium falciparum ATP4 F156L mutant by SYBR green staining based analysis; type: functional, organism-based
Plasmodium falciparum [5] = assay: Antimalarial activity against trophozoite stage Plasmodium falciparum 3D7 at 10 times EC50 incubated for 48 hrs by SYBR Green dye based analysis; type: functional, organism-based
Plasmodium falciparum [6] = assay: Antiplasmodial activity against N-(2,6-difluorophenyl)-2-(6-(5-methyl-1,3,4-oxadiazol-2-yl)-1H-indol-1-yl)acetamide-resistant Plasmodium falciparum Dd2 harboring plasmodium falciparum ATP4 D425E mutant by SYBR green staining based analysis; type: functional, organism-based
Plasmodium falciparum [7] = assay: Antiplasmodial activity against multidrug-resistant Plasmodium falciparum Dd2 harboring plasmodium falciparum ATP4 I398F/P990R/D1247Y mutant by SYBR green staining based analysis; type: functional, organism-based
Plasmodium falciparum [8] = assay: Antiplasmodial activity against W454-resistant population 1 Plasmodium falciparum 3D7 harboring Plasmodium falciparum ATP4 L928F mutant by LDH assay; type: functional, organism-based
HepG2 [9] = assay: Cytotoxicity against human HepG2 cells; type: functional
Plasmodium falciparum [10] = assay: Antiplasmodial activity against Plasmodium falciparum 3D7 infected in human […] cells incubated for 72 hrs; type: functional, organism-based; settings: 3D7, 72 h
[11] = molecular target: T1, P-type sodium-transporting ATPase4 (Plasmodium falciparum (isolate 3D7), UniProt A0A143ZZK9); assay: Inhibition of Plasmodium falciparum 3D7 ATP4 assessed as increase in Na+ concentration in parasite cytosol measured for 60 mins; type: subcellular
T1 sequence (A0A143ZZK9 whole entry): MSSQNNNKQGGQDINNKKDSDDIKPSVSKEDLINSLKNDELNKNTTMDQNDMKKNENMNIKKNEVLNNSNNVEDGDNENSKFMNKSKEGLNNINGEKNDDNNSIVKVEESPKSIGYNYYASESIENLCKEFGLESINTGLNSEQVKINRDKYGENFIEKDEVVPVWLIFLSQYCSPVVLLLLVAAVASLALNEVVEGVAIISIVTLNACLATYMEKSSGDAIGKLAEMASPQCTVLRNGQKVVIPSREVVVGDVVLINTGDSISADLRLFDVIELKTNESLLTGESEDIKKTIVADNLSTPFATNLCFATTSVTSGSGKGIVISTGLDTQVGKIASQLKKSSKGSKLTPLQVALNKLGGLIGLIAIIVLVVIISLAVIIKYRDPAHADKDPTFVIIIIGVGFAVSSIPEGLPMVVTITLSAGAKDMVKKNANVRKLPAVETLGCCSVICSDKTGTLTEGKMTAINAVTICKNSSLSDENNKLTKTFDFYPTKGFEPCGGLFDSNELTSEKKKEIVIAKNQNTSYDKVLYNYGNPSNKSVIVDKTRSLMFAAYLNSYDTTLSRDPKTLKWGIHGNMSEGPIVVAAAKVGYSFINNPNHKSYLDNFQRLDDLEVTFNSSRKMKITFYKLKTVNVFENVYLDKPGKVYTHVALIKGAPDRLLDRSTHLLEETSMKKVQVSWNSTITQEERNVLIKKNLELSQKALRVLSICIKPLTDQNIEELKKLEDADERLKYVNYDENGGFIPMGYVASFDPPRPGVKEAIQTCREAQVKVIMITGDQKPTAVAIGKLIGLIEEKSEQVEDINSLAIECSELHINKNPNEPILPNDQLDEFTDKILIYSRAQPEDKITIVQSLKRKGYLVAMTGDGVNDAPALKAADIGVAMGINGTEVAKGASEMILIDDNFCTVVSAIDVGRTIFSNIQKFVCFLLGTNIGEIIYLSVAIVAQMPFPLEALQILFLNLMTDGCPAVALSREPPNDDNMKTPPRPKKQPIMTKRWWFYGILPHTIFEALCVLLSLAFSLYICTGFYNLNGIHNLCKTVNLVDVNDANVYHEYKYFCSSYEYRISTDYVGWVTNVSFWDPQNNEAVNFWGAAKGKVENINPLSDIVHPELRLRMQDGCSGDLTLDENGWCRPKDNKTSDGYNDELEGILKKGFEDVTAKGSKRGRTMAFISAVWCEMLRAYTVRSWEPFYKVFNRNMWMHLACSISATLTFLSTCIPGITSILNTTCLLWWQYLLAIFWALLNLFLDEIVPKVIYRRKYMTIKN

[12] = Metabolic stability in rat hepatocyte […] assessed as intrinsic clearance measured per 10^6 cells; type: ADME, cell-based; settings: hepatocytes
HepG2 [13] = assay: Cytotoxicity against human HepG2 cells assessed as inhibition of cell growth incubated for 48 hrs by celltiterglo assay; type: toxicity, cell-based; settings: hepg2, 48 h
[14] = Lipophilicity, logD of compound at pH 7.4 by shake-flask method; type: physicochemical; settings: buffer
Plasmodium falciparum [15] = assay: Antiplasmodial activity against N-(2,6-difluorophenyl)-2-(6-(5-methyl-1,3,4-oxadiazol-2-yl)-1H-indol-1-yl)acetamide-resistant Plasmodium falciparum Dd2 harbouring ATP4 genome with 2.8 fold CNV by SYBR green staining based analysis; type: functional, organism-based
Plasmodium falciparum [16] = assay: Antiplasmodial activity against Plasmodium falciparum 3D7 infected in RBC assessed as reduction in extracellular parasite growth measured for 8 hrs by Giemsa-staining based microscopic analysis; type: functional; parameters: scale not given: the % may be the effect or the level left
In short: (§1)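 Giemsa-stained thin smears were read at 8 h and the percentages of extracellular and intracellular parasites counted, compared with untreated parasites at 0 h.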

Plasmodium falciparum [17] = assay: Antiplasmodial activity against W454-resistant population 3 Plasmodium falciparum 3D7 harboring Plasmodium falciparum ATP4 L928F mutant by LDH assay; type: functional, organism-based
[18] = molecular target: T2, P-type sodium-transporting ATPase4 (Plasmodium falciparum (isolate 3D7)) (UniProt A0A143ZZK9); assay: Inhibition of Plasmodium falciparum 3D7 ATP4 assessed as increase in Na+ concentration in parasite cytosol upto 1000 nM measured for 60 mins; type: subcellular
T2 sequence (whole entry): T1 sequence (A0A143ZZK9 whole entry)

Plasmodium falciparum [19] = assay: Antimalarial activity against Plasmodium falciparum NF54 infected assessed as inhibition of male gamete formation incubated for 48 hrs by automated bright field microscopic analysis; type: functional, organism-based; settings: NF54, 48 h
Plasmodium falciparum [20] = assay: Antiplasmodial activity against Plasmodium falciparum 3D7 infected in RBC assessed as reduction in parasite growth measured for 8 hrs by Giemsa-staining based microscopic analysis; type: functional, organism-based; in short: as §1
[21] = Metabolic stability in mouse liver microsome assessed as intrinsic clearance; type: ADME; settings: microsomes
Plasmodium falciparum [22] = assay: Antiplasmodial activity against multidrug-resistant Plasmodium falciparum Dd2 harboring plasmodium falciparum ATP4 G358S mutant by SYBR green staining based analysis; type: functional, organism-based
Plasmodium falciparum [23] = assay: Antiplasmodial activity against asexual Plasmodium falciparum 3D7 infected in human […] cells assessed as reduction in parasite growth measured for 72 hrs by LDH assay; type: functional, organism-based; settings: 3D7, 72 h
[24] = Aqueous solubility in PBS buffer at pH 7.4; type: physicochemical
Plasmodium falciparum [25] = assay: Antiplasmodial activity against Plasmodium falciparum 3D7 infected in human […] cells; type: functional, organism-based
Plasmodium falciparum [26] = assay: Antiplasmodial activity against wild type Plasmodium falciparum 3D7 incubated for 48 hrs; type: functional, organism-based; settings: 3D7, 48 h
Plasmodium falciparum [27] = assay: Antiplasmodial activity against multidrug resistant Plasmodium falciparum W2mef incubated for 48 hrs by SYBR staining based fluorometer assay; type: functional, organism-based
Plasmodium falciparum [28] = assay: Antiplasmodial activity against multi-drug resistant Plasmodium falciparum Dd2; type: functional, organism-based
Plasmodium falciparum [29] = assay: Antiplasmodial activity against multidrug resistant Plasmodium falciparum Cam3.1 incubated for 48 hrs by SYBR staining based fluorometer assay; type: functional, organism-based; settings: Cam3.1, 48 h
Plasmodium falciparum [30] = assay: Antiplasmodial activity against N-(2,6-difluorophenyl)-2-(6-(5-methyl-1,3,4-oxadiazol-2-yl)-1H-indol-1-yl)acetamide-resistant Plasmodium falciparum Dd2 harbouring ATP4 genome with 2.8 fold CNV; type: functional, organism-based
Plasmodium falciparum [31] = assay: Antiplasmodial activity against N-(2,6-difluorophenyl)-2-(6-(5-methyl-1,3,4-oxadiazol-2-yl)-1H-indol-1-yl)acetamide-resistant Plasmodium falciparum Dd2 harboring plasmodium falciparum ATP4 D425E mutant; type: functional, organism-based
Plasmodium falciparum [32] = assay: Antiplasmodial activity against N-(2,6-difluorophenyl)-2-(6-(5-methyl-1,3,4-oxadiazol-2-yl)-1H-indol-1-yl)acetamide-resistant Plasmodium falciparum Dd2 harboring plasmodium falciparum ATP4 F156L mutant; type: functional, organism-based
Plasmodium falciparum [33] = assay: Antiplasmodial activity against Plasmodium falciparum 3D7; type: functional, organism-based
Plasmodium falciparum [34] = assay: Antiplasmodial activity against multidrug-resistant Plasmodium falciparum Dd2 harboring plasmodium falciparum ATP4 I398F/P990R/D1247Y mutant; type: functional, organism-based
Plasmodium falciparum [35] = assay: Antiplasmodial activity against multidrug-resistant Plasmodium falciparum Dd2 harboring plasmodium falciparum ATP4 G358S mutant; type: functional, organism-based

## Cc1nnc(-c2ccc3ccn(CC(=O)Nc4ccccc4Cl)c3c2)o1
Plasmodium falciparum [1]
  EC50: 5000 nM
[2]
  intrinsic clearance (CLint): > 462 µL/min/mg
Plasmodium falciparum [3]
  EC50: > 10000 nM
Plasmodium falciparum [4]
  EC50: 1160 nM
Plasmodium falciparum [5]
  Activity: Active
Plasmodium falciparum [6]
  EC50: 786 nM
Plasmodium falciparum [7]
  EC50: 2540 nM
Plasmodium falciparum [8]
  EC50: > 10000 nM
HepG2 [9]
  CC50: > 40000 nM
Plasmodium falciparum [10]
  EC50: 569 nM
[11]
  IC50: ~400 nM
[12]
  intrinsic clearance (CLint): > 92 uL/min/10^6 cells
HepG2 [13]
  CC50: > 40000 nM
[14]
  logD: 3.1
Plasmodium falciparum [15]
  EC50: 901 nM
Plasmodium falciparum [16]
  Activity: 3.5%
Plasmodium falciparum [17]
  EC50: > 10000 nM
[18]
  inhibition: Active
Plasmodium falciparum [19]
  EC50: 3600 nM
Plasmodium falciparum [20]
  Activity: Active
[21]
  intrinsic clearance (CLint): 410 µL/min/mg
Plasmodium falciparum [22]
  EC50: 1280 nM
Plasmodium falciparum [23]
  EC50: 667 nM
[24]
  solubility kinetic: 10.9 µM (≈ 4 µg/mL)
Plasmodium falciparum [25]
  EC50: 667 nM

## O[C@@H](c1cc(C(F)(F)F)nc2c(C(F)(F)F)cccc12)[C@H]1CCCCN1 (racemic) [(S,R)-MEFLOQUINE]
Plasmodium falciparum [26]
  EC50: 23 nM
Plasmodium falciparum [27]
  EC50: 64 nM
Plasmodium falciparum [28]
  EC50: 35 nM
Plasmodium falciparum [29]
  EC50: 9 nM

## Cc1nnc(-c2ccc3ccn(CC(=O)Nc4ccc(F)cc4F)c3c2)o1
Plasmodium falciparum [30]
  EC50: 30 nM
Plasmodium falciparum [31]
  EC50: 30 nM
Plasmodium falciparum [32]
  EC50: 25 nM
Plasmodium falciparum [33]
  EC50: 16 nM
HepG2 [13]
  CC50: > 40000 nM
Plasmodium falciparum [34]
  EC50: 142 nM
Plasmodium falciparum [35]
  EC50: 28 nM
Plasmodium falciparum [23]
  EC50: 4250 nM

Source: ChEMBL document CHEMBL6115053, “Optimization and Characterization of N-Acetamide Indoles as Antimalarials That Target PfATP4” (J Med Chem, 2025)
